Source: ChEMBL document CHEMBL4334469, “Integrated Synthetic, Biophysical, and Computational Investigations of Covalent Inhibitors of Prolyl Oligopeptidase and Fibroblast Activation Protein α” (J Med Chem, 2019)
Activity calls are given as the source filed them. No cut-off for these calls is given here. Peptide text beside a SMILES is read from it. * marks the point of attachment. Cbz = O=C(OCc1ccccc1)*

Assays:
Prolyl endopeptidase = target: T1, Prolyl endopeptidase (Homo sapiens, UniProt P48147); assay: (§1) Inhibition of recombinant human POP pre-incubated for 30 mins before addition of ZGP-pNA substrate by absorbance assay
T1 sequence (P48147 whole entry): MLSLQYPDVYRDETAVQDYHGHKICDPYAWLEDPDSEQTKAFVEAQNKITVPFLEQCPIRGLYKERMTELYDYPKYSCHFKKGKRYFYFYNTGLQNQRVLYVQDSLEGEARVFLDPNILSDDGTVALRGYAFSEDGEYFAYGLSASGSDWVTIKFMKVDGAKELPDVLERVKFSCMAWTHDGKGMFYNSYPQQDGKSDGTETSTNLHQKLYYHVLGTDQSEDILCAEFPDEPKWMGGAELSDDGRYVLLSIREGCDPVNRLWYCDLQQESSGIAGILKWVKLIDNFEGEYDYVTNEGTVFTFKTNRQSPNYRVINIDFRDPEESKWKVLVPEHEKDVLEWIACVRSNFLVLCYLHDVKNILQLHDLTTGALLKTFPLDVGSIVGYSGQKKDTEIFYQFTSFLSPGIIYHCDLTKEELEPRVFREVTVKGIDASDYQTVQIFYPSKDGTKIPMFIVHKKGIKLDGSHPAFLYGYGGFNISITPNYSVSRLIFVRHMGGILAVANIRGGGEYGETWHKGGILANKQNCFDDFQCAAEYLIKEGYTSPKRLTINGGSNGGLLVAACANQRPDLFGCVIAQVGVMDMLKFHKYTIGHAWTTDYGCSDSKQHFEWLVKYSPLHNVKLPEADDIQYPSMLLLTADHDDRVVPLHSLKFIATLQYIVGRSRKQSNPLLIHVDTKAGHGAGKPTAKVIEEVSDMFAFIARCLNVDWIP

[1] = target: Prolyl endopeptidase FAP (Homo sapiens) (UniProt Q12884); assay: Inhibition of human recombinant FAP at 100 uM using fluorogenic DPP substrate1 relative to control
[2] = Drug metabolism in buffer assessed as formation of [(2R)-1-(2-benzyl-3-oxo-isoindoline-4-carbonyl)pyrrolidin-2-yl]boronic acid after 10 mins by LC-MS analysis
How it was run: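 Boronic ester hydrolysis was followed by LC-MS (UHPLC-QTOF, positive ESI). Ester from a 100 mM DMSO stock was diluted 1:10 into buffer in a capped autosampler vial. Aliquots were taken at 5 min intervals and loop-injected in 1:1 water/acetonitrile with 0.1% formic acid. The boronic ester remaining was tracked over time.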

[3] = target: T2, Prolyl endopeptidase (Homo sapiens) (UniProt P48147); assay: as §1
T2 sequence (whole entry): T1 sequence (P48147 whole entry)

[4] = target: Prolyl endopeptidase FAP (Homo sapiens) (UniProt Q12884); assay: Inhibition of human recombinant FAP at 10 uM using fluorogenic DPP substrate1 relative to control
Prolyl endopeptidase FAP = target: T3, Prolyl endopeptidase FAP (Homo sapiens, UniProt Q12884); assay: Inhibition of FAP (unknown origin)
T3 sequence (Q12884 whole entry): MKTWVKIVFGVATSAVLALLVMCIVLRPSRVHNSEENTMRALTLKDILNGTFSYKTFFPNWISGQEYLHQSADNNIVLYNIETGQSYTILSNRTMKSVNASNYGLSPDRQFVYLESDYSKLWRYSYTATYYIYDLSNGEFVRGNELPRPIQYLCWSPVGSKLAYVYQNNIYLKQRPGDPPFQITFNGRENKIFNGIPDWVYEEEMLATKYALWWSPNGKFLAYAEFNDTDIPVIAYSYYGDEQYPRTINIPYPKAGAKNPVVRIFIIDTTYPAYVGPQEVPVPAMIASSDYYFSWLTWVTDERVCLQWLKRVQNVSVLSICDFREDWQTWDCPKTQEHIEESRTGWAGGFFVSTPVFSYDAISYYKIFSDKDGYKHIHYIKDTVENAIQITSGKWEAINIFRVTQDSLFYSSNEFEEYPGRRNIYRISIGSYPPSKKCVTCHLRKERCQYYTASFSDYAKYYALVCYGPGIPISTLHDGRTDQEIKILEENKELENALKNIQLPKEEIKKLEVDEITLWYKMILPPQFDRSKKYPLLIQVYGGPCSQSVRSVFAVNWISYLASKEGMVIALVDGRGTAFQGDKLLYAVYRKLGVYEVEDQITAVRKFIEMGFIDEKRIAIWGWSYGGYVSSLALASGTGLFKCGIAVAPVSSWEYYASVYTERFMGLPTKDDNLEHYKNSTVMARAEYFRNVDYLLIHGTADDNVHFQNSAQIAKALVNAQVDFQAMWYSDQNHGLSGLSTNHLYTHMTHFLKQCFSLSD

Question: With `N#C[C@@H]1C[C@@H](F)CN1C(=O)c1cccc2c1C(=O)N(Cc1ccccc1)C2` as the compound, how does the Ki (Prolyl endopeptidase) read?
Answer: > 100 µM

Question: And the inhibition [1]?
Answer: < 5%

Question: For `CC1(C)[C@H]2C[C@@H]3OB([C@@H]4CCCN4C(=O)c4cccc5c4C(=O)N(Cc4ccccc4)C5)O[C@]3(C)[C@@H]1C2`, which inhibition [1] is on record?
Answer: < 5%

Question: And the Drug metabolism [2]?
Answer: 90%

Question: With `CC1(C)[C@@H]2C[C@@H](O)[C@@](C)(O)[C@H]1C2` as the compound, how does the inhibition [3] read?
Answer: inactive

Question: With `O=C[C@@H]1CCCN1C(=O)c1cccc2c1C(=O)N(Cc1ccccc1)C2` as the compound, how does the inhibition [1] read?
Answer: 80%

Question: And the inhibition [4]?
Answer: 11%

Question: For `N#C[C@@H]1CC(F)(F)CN1C(=O)c1cccc2c1C(=O)N(Cc1ccccc1)C2`, which Ki (Prolyl endopeptidase) is on record?
Answer: 3.3 µM

Question: What about the inhibition [1] of the same compound?
Answer: < 5%

Question: With `O=C(c1cccc2c1C(=O)N(Cc1ccccc1)C2)N1CC[C@@H](F)C1` as the compound, how does the inhibition [1] read?
Answer: < 5%

Question: What does the source list for `N#C[C@@H]1C[C@H](F)CN1C(=O)c1cccc2c1C(=O)N(Cc1ccccc1)C2`?
Answer: Ki (Prolyl endopeptidase): 0.17 µM; inhibition [1]: < 5%

Question: Which IC50 (Prolyl endopeptidase FAP) does the source give for `CC(C)[C@H](NC(=O)c1ccncc1)C(=O)N1CCC[C@H]1B(O)O` here?
Answer: > 100 µM

Question: For `O=C[C@@H]1CCCN1C(=O)[C@@H]1CCCN1C(=O)OCc1ccccc1` (Cbz-Pro-Pro-aldehyde), which inhibition [1] is on record?
Answer: < 5%

Question: Which inhibition [1] does the source give for `O=C(c1cccc2c1C(=O)N(Cc1ccccc1)C2)N1CCCC1` here?
Answer: < 5%

Question: For `N#C[C@@H]1CCCN1C(=O)c1cccc2c1C(=O)N(Cc1ccccc1)C2`, which inhibition [1] is on record?
Answer: 20%

Question: With `O=C(c1cccc2c1C(=O)N(Cc1ccccc1)C2)N1CC[C@H](F)C1` as the compound, how does the inhibition [1] read?
Answer: < 5%
